{"data": "Results from different studies", "KCNA1": "Potassium voltage-gated channel subfamily A member 1 (KCNA1, Homo sapiens, UniProt Q09470)", "note": "Compare with care: the assays were run in different laboratories."}
{"SMILES": "C=CC(=O)N1CCC(COCC(=O)N2CCN(c3nc(-c4cnc(N)nc4C(F)F)nc(N4CCOC[C@@H]4C)n3)CC2)CC1", "target": "Dual specificity protein kinase CLK2 (CLK2, Homo sapiens, UniProt P49760)", "test": "binding, competition with immobilised ligand", "conditions": "1 µM", "endpoint": "remaining binding", "value": "79%"}
{"SMILES": "CNCCCC12CCC(c3ccccc31)c1ccccc12", "target": "KCNA1", "test": "ion current, inhibitor, patch clamp", "conditions": "30 µM", "endpoint": "inhibition", "value": "50.2%"}
{"SMILES": "CNc1ncc2c(/C=C/C(=O)N3CCC(OC)CC3)nn(Cc3cccc(C(F)(F)F)c3)c2n1", "target": "Serine/threonine-protein kinase 38-like (STK38L, Homo sapiens, UniProt Q9Y2H1)", "test": "enzyme activity, inhibitor, radiometric", "conditions": "1 µM", "endpoint": "remaining activity", "value": "90%"}
{"SMILES": "Cc1cc([C@@H](C)Nc2ccccc2C(=O)O)c2nc(N3CCC(F)(F)CC3)c(C#N)c(=O)n2c1", "target": "RAF proto-oncogene serine/threonine-protein kinase (RAF1, Homo sapiens, UniProt P04049)", "test": "binding, competition with immobilised ligand", "conditions": "10 µM", "endpoint": "remaining binding", "value": "90%"}
{"SMILES": "CCCN1C[C@H](CSC)C[C@@H]2c3cccc4[nH]cc(c34)C[C@H]21", "target": "KCNA1", "test": "ion current, inhibitor, patch clamp", "conditions": "10 µM", "endpoint": "inhibition", "value": "19.6%"}
{"SMILES": "CC[C@H](C)[C@H](NC(=O)[C@H](CCC(N)=O)NC(=O)[C@H](CCCNC(=N)N)NC(=O)[C@H](CO)NC(=O)[C@H](Cc1c[nH]cn1)NC(=O)[C@@H]1CCCN1C(=O)[C@H](C)NC(=O)[C@H](CO)NC(=O)[C@H](CC(C)C)NC(=O)CNC(=O)[C@@H]1CCCN1C(=O)[C@H](CCC(N)=O)NC(=O)[C@H](CCC(N)=O)NC(=O)[C@H](CCCNC(=N)N)NC(=O)[C@H](CO)NC(=O)CNC(=O)[C@H](CO)NC(=O)[C@H](CO)NC(=O)[C@H](CCC(=O)O)NC(=O)[C@@H]1CCCN1C(=O)[C@@H]1CCCN1C(=O)[C@@H]1CCCN1C(=O)[C@H](CO)NC(=O)[C@H](CC(C)C)NC(=O)[C@H](CO)NC(=O)[C@@H](NC(=O)CN)[C@@H](C)O)C(=O)N1CCC[C@H]1C(=O)N[C@@H](C)C(=O)N1CCC[C@H]1C(=O)N[C@@H](CCC(N)=O)C(=O)NCC(=O)N[C@@H](C)C(=O)N[C@H](C(=O)N[C@@H](CC(C)C)C(=O)N[C@H](C(=O)N[C@@H](CCC(N)=O)C(=O)N[C@@H](CCCNC(=N)N)C(=O)N[C@@H](CCC(=O)O)C(=O)N[C@@H](CCCCN)C(=O)N[C@@H](CC(=O)O)C(=O)N[C@@H](CC(C)C)C(=O)N1CCC[C@H]1C(=O)N[C@@H](CC(N)=O)C(=O)N[C@@H](Cc1ccc(O)cc1)C(=O)N[C@@H](CC(N)=O)C(=O)N[C@@H](Cc1c[nH]c2ccccc12)C(=O)N[C@@H](CC(N)=O)C(=O)N[C@@H](CO)C(=O)N[C@@H](Cc1ccccc1)C(=O)NCC(=O)N[C@@H](CC(C)C)C(=O)N[C@@H](CCCNC(=N)N)C(=O)N[C@@H](Cc1ccccc1)C(N)=O)C(C)C)C(C)C", "target": "KiSS-1 receptor (KISS1R, Homo sapiens, UniProt Q969F8, N119A)", "test": "inositol phosphate, agonist", "test system": "HEK293", "endpoint": "Emax", "value": "93.6%"}
{"SMILES": "Cn1c(=O)c2[nH]cnc2n(C)c1=O", "target": "KCNA1", "test": "ion current, inhibitor, patch clamp", "conditions": "10 µM", "endpoint": "inhibition", "value": "2.05%"}
{"SMILES": "O=C(Cn1cc(C=CC(=O)c2ccc(F)cc2)nn1)Nc1nc(-c2ccccc2)cs1", "target": "Collagenase 3 (MMP13, Homo sapiens, UniProt P45452)", "test": "enzyme activity, inhibitor", "conditions": "0.5 µM", "endpoint": "inhibition", "value": "35.8%"}
{"SMILES": "O=C(O)CNc1cccc(CN(Cc2ccc(-n3cccn3)cc2)S(=O)(=O)c2cccnc2)n1", "target": "Prostaglandin E2 receptor EP2 subtype (PTGER2, Homo sapiens, UniProt P43116)", "test": "ligand displacement, radioligand", "conditions": "10 µM", "endpoint": "inhibition", "value": "95%"}
{"SMILES": "O=C1NC(=O)C(c2ccccc2)(c2ccccc2)N1", "target": "KCNA1", "test": "ion current, inhibitor, patch clamp", "conditions": "10 µM", "endpoint": "inhibition", "value": "13.2%"}
{"SMILES": "CC(=O)c1c(C)c2cnc(Nc3ccc(N4CCNCC4)cn3)nc2n(C2CCCC2)c1=O", "target": "Cyclin-dependent kinase 3 (CDK3, Homo sapiens, UniProt Q00526)", "test": "enzyme activity, inhibitor, ADP detection", "conditions": "1 µM", "endpoint": "activity vs control", "value": "90%"}
{"SMILES": "COc1cc(-c2cncc3c2CN(C)Cc2cc(N4CCNCC4)ccc2-3)cc(OC)c1OC", "target": "Insulin receptor (INSR, Homo sapiens, UniProt P06213)", "test": "enzyme activity, inhibitor", "conditions": "1 µM", "endpoint": "remaining activity", "value": "107%"}
